In ChEMBL document CHEMBL1921722, “In vitro and in vivo evaluation of select kahalalide F analogs with antitumor and antifungal activities” (Bioorg Med Chem, 2011):

What was measured:
Type in all cases: functional
CAKI-1 [1] = assay: Cytotoxicity against human Caki1 cells assessed as cell growth at 8 nM by sulforhodamine B assay relative to control; details: read-out: Activity
CAKI-1 [2] = assay: Cytotoxicity against human Caki1 cells assessed as cell growth at 8 uM by sulforhodamine B assay relative to control; details: read-out: Activity
CCRF-CEM [3] = assay: Cytotoxicity against human CCRF-CEM cells by sulforhodamine B assay
How it was run: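 Run at NCI in the DTP 60-cell-line human tumor panel by standard procedure. Compounds were first screened at a single concentration, then tested at five tenfold-spaced concentrations. GI50 is the concentration reducing treated-cell growth to half that of untreated controls; TGI is the concentration completely halting growth.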

CCRF-CEM [4] = assay: Cytotoxicity against human CCRF-CEM cells assessed as cell growth at 800 nM by sulforhodamine B assay relative to control; details: read-out: Activity
CCRF-CEM [5] = assay: Cytotoxicity against human CCRF-CEM cells assessed as cell growth at 8 uM by sulforhodamine B assay relative to control; details: read-out: Activity
CCRF-CEM [6] = assay: Cytotoxicity against human CCRF-CEM cells assessed as cell growth at 80 uM by sulforhodamine B assay relative to control; details: read-out: Activity

Row | SMILES | growth at 0.008 µM (CAKI-1 [1]) [%] | growth at 8 µM (CAKI-1 [2]) [%] | GI50 (CCRF-CEM [3]) [µM] | CC50 (CCRF-CEM [3]; read-out: pLC50 (the source's name) (converted)) [µM] | TGI (CCRF-CEM [3]; read-out: pTGI (converted)) [µM] | growth at 0.8 µM (CCRF-CEM [4]) [%] | growth at 8 µM (CCRF-CEM [5]) [%] | growth at 80 µM (CCRF-CEM [6]) [%]
1 | C/C=C1\NC(=O)[C@H](Cc2ccccc2)NC(=O)[C@@H](C(C)C)NC(=O)[C@@H]([C@@H](C)CC)NC(=O)[C@H](NC(=O)[C@H](NC(=O)[C@H](CCCNCc2ccc(F)c(C)c2)NC(=O)[C@H]2CCCN2C(=O)[C@H](NC(=O)[C@@H](NC(=O)[C@@H](NC(=O)[C@H](NC(=O)CCCC(C)C)C(C)C)[C@@H](C)O)C(C)C)C(C)C)[C@@H](C)CC)[C@@H](C)OC(=O)[C@H](C(C)C)NC1=O | 130 | -86 |  |  |  |  |  | 
2 | C/C=C1\NC(=O)[C@H](Cc2ccccc2)NC(=O)[C@@H](C(C)C)NC(=O)[C@@H]([C@@H](C)CC)NC(=O)[C@H](NC(=O)[C@H](NC(=O)[C@H](CCCNCc2ccc(N3CCOCC3)cc2)NC(=O)[C@H]2CCCN2C(=O)[C@H](NC(=O)[C@@H](NC(=O)[C@@H](NC(=O)[C@H](NC(=O)CCCC(C)C)C(C)C)[C@@H](C)O)C(C)C)C(C)C)[C@@H](C)CC)[C@@H](C)OC(=O)[C@H](C(C)C)NC1=O |  |  | 22.9 | > 75.9 | 39.8 | 128 | 82 | -31
